# In ChEMBL document CHEMBL4145654, “Structure-Based Discovery of CF53 as a Potent and Orally Bioavailable Bromodomain and Extra-Terminal (BET) Bromodomain Inhibitor” (J Med Chem, 2018):
# Legend:
# MOLM-13 = assay: Growth inhibition of human MOLM13 cells after 4 days by WST-8 assay; assay type: functional, cell-based; settings: MOLM-13, 96 h
# Method in brief: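 Leukemia cells, used within 3 months of thaw, were seeded at 10 000 cells/well and exposed to serially diluted compound in culture medium for 4 days. WST-8 reagent was added at 10% (v/v) final for 1−3 h, and absorbance was read at 450 nm. Readings were normalized to DMSO-treated cells, and the IC50 was fitted by nonlinear regression.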
# MDA-MB-231 = assay: Growth inhibition of human MDA-MB-231 cells after 4 days by WST-8 assay; assay type: functional, cell-based; settings: MDA-MB-231, 96 h
# Method in brief: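 Cells used within 3 months of thaw. Breast cancer cells seeded at 3000 cells/well, then serially diluted compound added, cultured 4 days. Growth read by WST-8 (10% v/v final, 1−3 h, 450 nm). Readings normalized to DMSO-treated cells. IC50 by nonlinear regression.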
# [1] = Plasma concentration in SCID mouse xenografted with human MDA-MB-231 cells at 50 mg/kg administered via oral gavage measured after 1 hr; assay type: ADME, organism-based
# Method in brief: (§1)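 Limited PK in SCID mice bearing MDA-MB-231 tumors, 50 mg/kg given by oral gavage. Plasma and tumor tissue drug levels measured at two time points per compound. Values are the mean of two mice/tumors per time point.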
# [2] = Plasma concentration in SCID mouse xenografted with human MDA-MB-231 cells at 50 mg/kg administered via oral gavage measured after 6 hrs; assay type: ADME, organism-based
# Method in brief: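 SCID mice carrying MDA-MB-231 tumors dosed orally at 50 mg/kg. Plasma drug level determined by LC-MS/MS (positive-ion MRM, C18 column, formic acid/acetonitrile gradient). Value is the mean from two mice per time point.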
# [3] = Drug uptake in tumor of SCID mouse xenografted with human MDA-MB-231 cells at 50 mg/kg administered via oral gavage measured after 1 hr; assay type: ADME, organism-based, Neoplasm; settings: read-out: Drug uptake; method in brief: as §1
# Mus musculus = assay: Cmax in Balb/c mouse at 25 mg/kg, po by LC-MS/MS analysis; assay type: ADME, organism-based; set-up: dose 25 mg/kg, route oral; settings: in vivo
# Method in brief: (§2)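 Balb/c mice dosed iv at 5.0 mg/kg or po at 25 mg/kg, compound in vehicle of 20% (v/v) PCP and 70% (v/v) PBS. Serial blood samples taken at 0, 5, 15, 30 min and 1, 2, 4, 6, 8, 24 h. Plasma obtained by centrifugation and stored at −80 °C. Analysis by LC-MS/MS, positive-ion MRM. Parameters from noncompartmental analysis.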
# [4] = AUC in Balb/c mouse at 5 mg/kg, iv by LC-MS/MS analysis; assay type: ADME, organism-based; settings: in vivo; method in brief: as §2
# [5] = Clearance in Balb/c mouse at 5 mg/kg, iv by LC-MS/MS analysis; assay type: ADME, organism-based; settings: in vivo; method in brief: as §2
# [6] = AUC in Balb/c mouse at 25 mg/kg, po by LC-MS/MS analysis; assay type: ADME, organism-based; settings: in vivo; method in brief: as §2
# [7] = Oral bioavailability in Balb/c mouse at 25 mg/kg by LC-MS/MS analysis; assay type: ADME, organism-based; settings: in vivo; method in brief: as §2
# [8] = target: Bromodomain-containing protein 4 (Homo sapiens, UniProt O60885); assay: Binding affinity to human BRD4 bromodomain 1 (N44 to E168 residues) expressed in bacterial expression system by BROMOscan assay
# [9] = target: T1, Bromodomain testis-specific protein (Homo sapiens, UniProt Q58F21); assay: Binding affinity to human BRDT bromodomain 1 (N21 to E137 residues) expressed in bacterial expression system by BROMOscan assay
# [10] = target: T1, Bromodomain testis-specific protein; assay: Binding affinity to human BRDT bromodomain 2 (K250 to E382 residues) expressed in bacterial expression system by BROMOscan assay
# CREB-binding protein = CREB-binding protein (Homo sapiens, UniProt Q92793); assay: Binding affinity to human CREBBP (R1081 to G1197 residues) expressed in bacterial expression system by BROMOscan assay
# [11] = target: Bromodomain adjacent to zinc finger domain protein 2A (Homo sapiens, UniProt Q9UIF9); assay: Binding affinity to human BAZ2A (M1792 to L1905 residues) expressed in bacterial expression system by BROMOScan assay
# Sequence of Bromodomain adjacent to zinc finger domain protein 2A (Q9UIF9 whole entry, the tested form may be a part): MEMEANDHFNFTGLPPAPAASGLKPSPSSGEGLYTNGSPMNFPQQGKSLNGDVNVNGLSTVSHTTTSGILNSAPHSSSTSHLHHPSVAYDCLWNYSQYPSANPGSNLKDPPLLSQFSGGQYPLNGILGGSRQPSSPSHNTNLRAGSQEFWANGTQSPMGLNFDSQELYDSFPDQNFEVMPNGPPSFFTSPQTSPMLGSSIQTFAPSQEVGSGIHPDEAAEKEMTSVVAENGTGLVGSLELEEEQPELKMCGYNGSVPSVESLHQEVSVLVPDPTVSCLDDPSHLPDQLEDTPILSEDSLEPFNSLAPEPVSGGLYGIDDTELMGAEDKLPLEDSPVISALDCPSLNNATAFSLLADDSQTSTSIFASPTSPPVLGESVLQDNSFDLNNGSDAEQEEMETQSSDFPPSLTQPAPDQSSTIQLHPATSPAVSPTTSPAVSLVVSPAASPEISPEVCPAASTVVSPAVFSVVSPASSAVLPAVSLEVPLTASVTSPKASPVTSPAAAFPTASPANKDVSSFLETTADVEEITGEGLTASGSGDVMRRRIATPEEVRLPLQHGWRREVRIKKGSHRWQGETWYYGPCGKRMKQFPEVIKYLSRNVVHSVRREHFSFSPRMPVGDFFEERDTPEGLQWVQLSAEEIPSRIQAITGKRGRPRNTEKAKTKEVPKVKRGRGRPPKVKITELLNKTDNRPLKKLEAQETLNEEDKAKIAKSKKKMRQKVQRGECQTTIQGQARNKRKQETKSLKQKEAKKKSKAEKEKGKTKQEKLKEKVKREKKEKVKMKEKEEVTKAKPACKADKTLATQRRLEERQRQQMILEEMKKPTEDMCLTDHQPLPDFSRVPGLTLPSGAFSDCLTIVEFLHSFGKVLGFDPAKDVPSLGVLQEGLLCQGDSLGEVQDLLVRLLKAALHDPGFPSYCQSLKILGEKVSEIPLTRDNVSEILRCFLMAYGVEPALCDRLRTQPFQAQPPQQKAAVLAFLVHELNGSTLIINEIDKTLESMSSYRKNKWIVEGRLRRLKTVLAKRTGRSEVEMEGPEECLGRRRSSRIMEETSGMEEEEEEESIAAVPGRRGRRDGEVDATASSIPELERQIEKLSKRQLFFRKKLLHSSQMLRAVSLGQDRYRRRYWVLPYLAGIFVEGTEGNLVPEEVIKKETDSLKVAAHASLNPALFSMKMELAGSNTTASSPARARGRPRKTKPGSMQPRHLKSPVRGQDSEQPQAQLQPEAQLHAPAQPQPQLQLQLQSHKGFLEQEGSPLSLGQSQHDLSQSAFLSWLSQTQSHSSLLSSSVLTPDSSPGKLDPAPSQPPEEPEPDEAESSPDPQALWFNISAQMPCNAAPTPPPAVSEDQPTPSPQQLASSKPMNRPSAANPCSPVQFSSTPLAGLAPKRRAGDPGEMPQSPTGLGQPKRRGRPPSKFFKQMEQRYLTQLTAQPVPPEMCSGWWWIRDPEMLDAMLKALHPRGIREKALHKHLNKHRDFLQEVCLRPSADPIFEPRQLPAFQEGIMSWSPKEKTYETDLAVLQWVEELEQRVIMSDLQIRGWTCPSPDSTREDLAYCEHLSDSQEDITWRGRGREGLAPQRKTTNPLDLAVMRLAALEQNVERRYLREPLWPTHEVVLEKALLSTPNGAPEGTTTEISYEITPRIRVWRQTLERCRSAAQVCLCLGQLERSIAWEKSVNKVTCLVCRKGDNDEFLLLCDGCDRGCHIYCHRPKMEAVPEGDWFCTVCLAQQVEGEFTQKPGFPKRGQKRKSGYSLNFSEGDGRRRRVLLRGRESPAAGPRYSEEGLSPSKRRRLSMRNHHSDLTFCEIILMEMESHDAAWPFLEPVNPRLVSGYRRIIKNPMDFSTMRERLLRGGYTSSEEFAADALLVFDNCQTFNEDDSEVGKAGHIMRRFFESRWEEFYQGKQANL
# [12] = target: Bromodomain-containing protein 7 (Homo sapiens, UniProt Q9NPI1); assay: Binding affinity to human BRD7 (L125 to R254 residues) expressed in bacterial expression system by BROMOScan assay
# [13] = target: Bromodomain-containing protein 8 (Homo sapiens, UniProt Q9H0E9); assay: Inhibition of BRD8 bromodomain 2 (unknown origin) by BROMOScan assay
# [14] = target: Bromodomain-containing protein 9 (Homo sapiens, UniProt Q9H8M2); assay: Binding affinity to human BRD9 (R130 to V259 residues) expressed in bacterial expression system by BROMOScan assay
# Peregrin = Peregrin (Homo sapiens, UniProt P55201); assay: Binding affinity to human BRPF1 (E627 to G740 residues) expressed in bacterial expression system by BROMOScan assay
# Sequence of Peregrin (P55201 whole entry, the tested form may be a part): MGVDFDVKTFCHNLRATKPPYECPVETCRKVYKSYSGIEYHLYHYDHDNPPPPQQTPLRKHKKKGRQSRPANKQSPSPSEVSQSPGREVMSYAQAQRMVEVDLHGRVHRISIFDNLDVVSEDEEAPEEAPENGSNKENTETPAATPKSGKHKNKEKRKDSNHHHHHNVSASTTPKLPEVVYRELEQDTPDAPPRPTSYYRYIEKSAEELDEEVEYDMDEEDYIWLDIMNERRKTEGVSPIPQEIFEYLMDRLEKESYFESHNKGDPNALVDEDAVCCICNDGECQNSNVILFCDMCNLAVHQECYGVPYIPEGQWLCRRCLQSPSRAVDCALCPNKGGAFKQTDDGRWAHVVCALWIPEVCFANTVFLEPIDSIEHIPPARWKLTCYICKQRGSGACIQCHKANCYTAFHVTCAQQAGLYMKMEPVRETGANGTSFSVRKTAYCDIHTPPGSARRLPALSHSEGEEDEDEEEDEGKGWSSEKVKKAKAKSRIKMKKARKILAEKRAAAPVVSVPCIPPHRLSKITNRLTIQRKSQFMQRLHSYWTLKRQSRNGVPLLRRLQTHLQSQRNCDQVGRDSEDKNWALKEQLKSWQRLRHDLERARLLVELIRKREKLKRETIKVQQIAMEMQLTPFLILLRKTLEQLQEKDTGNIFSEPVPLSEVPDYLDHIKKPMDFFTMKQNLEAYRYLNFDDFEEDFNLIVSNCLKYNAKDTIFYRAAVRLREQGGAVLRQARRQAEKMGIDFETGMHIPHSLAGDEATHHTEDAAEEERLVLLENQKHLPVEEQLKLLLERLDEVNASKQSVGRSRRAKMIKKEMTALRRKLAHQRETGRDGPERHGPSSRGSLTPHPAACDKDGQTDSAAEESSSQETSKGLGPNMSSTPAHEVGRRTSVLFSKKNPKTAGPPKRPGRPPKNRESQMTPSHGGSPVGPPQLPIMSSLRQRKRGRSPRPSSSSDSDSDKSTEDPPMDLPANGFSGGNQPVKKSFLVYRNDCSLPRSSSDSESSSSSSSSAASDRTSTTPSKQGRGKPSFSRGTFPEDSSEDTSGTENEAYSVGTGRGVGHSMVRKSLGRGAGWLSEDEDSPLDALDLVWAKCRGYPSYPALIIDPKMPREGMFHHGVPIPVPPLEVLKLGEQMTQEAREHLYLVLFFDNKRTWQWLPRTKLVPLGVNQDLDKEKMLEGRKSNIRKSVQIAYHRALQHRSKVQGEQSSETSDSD
# [15] = target: Bromodomain and PHD finger-containing protein 3 (Homo sapiens, UniProt Q9ULD4); assay: Binding affinity to human BRPF3 (E588 to G701 residues) expressed in bacterial expression system by BROMOScan assay
# [16] = target: Histone acetyltransferase KAT2A (Homo sapiens, UniProt Q92830); assay: Binding affinity to human GCN5L2 (E726 to K837 residues) expressed in bacterial expression system by BROMOScan assay
# Sequence of Histone acetyltransferase KAT2A (Q92830 whole entry, the tested form may be a part): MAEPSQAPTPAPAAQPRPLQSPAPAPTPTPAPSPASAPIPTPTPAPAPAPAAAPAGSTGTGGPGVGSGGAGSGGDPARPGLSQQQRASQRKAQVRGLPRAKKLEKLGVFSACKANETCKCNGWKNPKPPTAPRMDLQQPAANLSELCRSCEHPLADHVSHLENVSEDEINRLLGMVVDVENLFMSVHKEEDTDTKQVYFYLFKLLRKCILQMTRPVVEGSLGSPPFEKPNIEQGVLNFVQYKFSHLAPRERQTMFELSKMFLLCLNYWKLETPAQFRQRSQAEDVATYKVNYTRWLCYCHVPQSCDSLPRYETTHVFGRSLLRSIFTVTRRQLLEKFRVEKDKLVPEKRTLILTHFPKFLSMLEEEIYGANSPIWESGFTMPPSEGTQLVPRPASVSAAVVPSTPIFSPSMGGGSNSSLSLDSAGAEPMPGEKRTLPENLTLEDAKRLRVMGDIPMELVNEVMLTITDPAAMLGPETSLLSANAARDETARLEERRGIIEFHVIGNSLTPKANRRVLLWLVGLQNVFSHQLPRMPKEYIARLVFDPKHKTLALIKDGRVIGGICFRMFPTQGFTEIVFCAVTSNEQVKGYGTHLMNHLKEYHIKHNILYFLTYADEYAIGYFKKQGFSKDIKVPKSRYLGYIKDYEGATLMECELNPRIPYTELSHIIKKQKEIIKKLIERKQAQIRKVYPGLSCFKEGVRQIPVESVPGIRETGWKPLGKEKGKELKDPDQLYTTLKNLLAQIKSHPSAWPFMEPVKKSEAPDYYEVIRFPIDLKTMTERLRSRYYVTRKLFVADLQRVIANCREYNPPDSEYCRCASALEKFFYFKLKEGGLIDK
# Homo sapiens [17] = organism: Homo sapiens; assay: Selectivity index, ratio of Kd for human CECR2 (P423 to D543 residues) to Kd for human BRD2 bromodomain 2 (E348 to D455 residues)
# Homo sapiens [18] = organism: Homo sapiens; assay: Selectivity index, ratio of Kd for human EP300 (A1040 to G1161 residues) to Kd for human BRD3 bromodomain 1 (P24 to E144 residues)
# Homo sapiens [19] = organism: Homo sapiens; assay: Selectivity index, ratio of Kd for human EP300 (A1040 to G1161 residues) to Kd for human BRD4 bromodomain 2 (K333 to E460 residues)
# Homo sapiens [20] = organism: Homo sapiens; assay: Selectivity index, ratio of Kd for human EP300 (A1040 to G1161 residues) to Kd for human BRDT bromodomain 1 (N21 to E137 residues)
# Homo sapiens [21] = organism: Homo sapiens; assay: Selectivity index, ratio of Kd for human CREBBP (R1081 to G1197 residues) to Kd for human BRD2 bromodomain 2 (E348 to D455 residues)
# Homo sapiens [22] = organism: Homo sapiens; assay: Selectivity index, ratio of Kd for human CREBBP (R1081 to G1197 residues) to Kd for human BRD3 bromodomain 1 (P24 to E144 residues)
# Homo sapiens [23] = organism: Homo sapiens; assay: Selectivity index, ratio of Kd for human CREBBP (R1081 to G1197 residues) to Kd for human BRD3 bromodomain 2 (G306 to P416 residues)
# Homo sapiens [24] = organism: Homo sapiens; assay: Selectivity index, ratio of Kd for human CREBBP (R1081 to G1197 residues) to Kd for human BRD4 bromodomain 1 (N44 to E168 residues)
# [25] = target: Serine/threonine-protein kinase PLK4 (Homo sapiens, UniProt O00444); assay: Inhibition of human PLK4 using casein as substrate in presence of [gamma-33P]-ATP
# Sequence of Serine/threonine-protein kinase PLK4 (O00444 whole entry): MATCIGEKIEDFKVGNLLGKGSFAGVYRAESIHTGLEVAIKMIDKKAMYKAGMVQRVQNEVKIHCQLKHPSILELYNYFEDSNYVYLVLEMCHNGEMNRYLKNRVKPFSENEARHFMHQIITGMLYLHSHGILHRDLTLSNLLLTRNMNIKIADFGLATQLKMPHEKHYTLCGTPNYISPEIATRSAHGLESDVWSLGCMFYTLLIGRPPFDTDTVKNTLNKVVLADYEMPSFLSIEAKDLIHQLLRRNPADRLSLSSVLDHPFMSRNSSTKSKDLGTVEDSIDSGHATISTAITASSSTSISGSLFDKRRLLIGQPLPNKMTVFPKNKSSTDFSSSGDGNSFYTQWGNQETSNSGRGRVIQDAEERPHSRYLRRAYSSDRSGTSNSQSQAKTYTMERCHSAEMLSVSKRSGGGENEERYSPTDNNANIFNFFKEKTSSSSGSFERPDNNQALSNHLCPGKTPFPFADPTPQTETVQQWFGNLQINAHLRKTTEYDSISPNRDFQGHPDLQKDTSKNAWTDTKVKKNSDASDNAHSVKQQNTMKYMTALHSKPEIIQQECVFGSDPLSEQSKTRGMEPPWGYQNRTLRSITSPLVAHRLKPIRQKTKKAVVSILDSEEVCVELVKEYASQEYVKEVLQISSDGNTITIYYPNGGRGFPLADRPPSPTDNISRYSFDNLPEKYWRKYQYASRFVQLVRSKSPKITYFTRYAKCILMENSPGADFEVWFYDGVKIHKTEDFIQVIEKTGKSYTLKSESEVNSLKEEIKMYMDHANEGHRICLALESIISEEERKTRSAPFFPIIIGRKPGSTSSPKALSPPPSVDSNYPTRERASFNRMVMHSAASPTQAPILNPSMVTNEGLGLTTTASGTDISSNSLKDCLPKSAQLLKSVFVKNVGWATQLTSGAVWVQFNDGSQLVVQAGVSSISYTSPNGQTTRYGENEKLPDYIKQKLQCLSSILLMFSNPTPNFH
structure (smiles),measurement,setting,value
COc1cc2c(cc1-c1c(C)noc1C)[nH]c1nc(C)nc(Nc3cc(C4CC4)nn3C)c12,IC50,MOLM-13,7 nM
same,IC50,MDA-MB-231,85 nM
same,concentration at 1 h,[1],12600 ng/mL
same,concentration at 6 h,[2],7360 ng/mL
same,concentration at 1 h,[3],7380 ng/g
same,Cmax,Mus musculus,6400 ng/mL
same,AUC,[4],9.05 µM·h
same,clearance,[5],20.8 mL/min/kg
same,AUC,[6],32.2 µM·h
same,bioavailability,[7],71.3%
same,Kd,[8],2.2 nM
same,Kd,[9],2 nM
same,Kd,[10],2.1 nM
same,Kd,CREB-binding protein,47 nM
same,Kd,[11],> 5000 nM
same,Kd,[12],> 5000 nM
same,Kd,[13],> 5000 nM
same,Kd,[14],> 5000 nM
same,Kd,Peregrin,> 4000 nM
same,Kd,[15],> 5000 nM
same,Kd,[16],> 5000 nM
same,Selectivity Index,Homo sapiens [17],> 50
same,Selectivity Index,Homo sapiens [18],> 50
same,Selectivity Index,Homo sapiens [19],> 50
same,Selectivity Index,Homo sapiens [20],> 50
same,Selectivity Index,Homo sapiens [21],> 20
same,Selectivity Index,Homo sapiens [22],> 20
same,Selectivity Index,Homo sapiens [23],> 20
same,Selectivity Index,Homo sapiens [24],> 20
same,IC50,[25],3900 nM
